ChEMBL document CHEMBL1687847, “Three residues in HIV-1 matrix contribute to protease inhibitor susceptibility and replication capacity” (2011)
Active and inactive are the calls of the source. The calls are words filed in the database; no cut-off is given here.

What follows are compounds tested on Human immunodeficiency virus 1 (assay: Antiviral activity against HIV1 harboring wild type 8.9NSX with gag T81A mutant infected in HEK293T cells assessed as inhibition of viral replication after 48 hrs by luciferase assay). Conditions: HEK-293T.
Type: functional, organism-based
Outline: (§1)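 Resistance vectors were made by cotransfecting HEK293T cells with a p8.9NSX-derived gag-pol vector carrying the matrix/protease variant, a VSV-G plasmid and a firefly luciferase plasmid. At 16 h, producer cells were reseeded in graded PI concentrations, and vectors were harvested 24 h later to infect fresh HEK293T cells. Luciferase was read 48 h postinfection relative to no-drug controls. EC50 came from linear regression, expressed as fold change versus WT subtype B p8.9NSX, mean of ≥2 experiments.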

SMILES	inhibition
COC(=O)N[C@H](C(=O)N[C@@H](Cc1ccccc1)[C@@H](O)CN(Cc1ccc(-c2ccccn2)cc1)NC(=O)[C@@H](NC(=O)OC)C(C)(C)C)C(C)(C)C	inactive
CC(C)CN(C[C@@H](O)[C@H](Cc1ccccc1)NC(=O)O[C@H]1CCOC1)S(=O)(=O)c1ccc(N)cc1 [AMPRENAVIR]	inactive
Cc1c(O)cccc1C(=O)N[C@@H](CSc1ccccc1)[C@H](O)CN1C[C@H]2CCCC[C@H]2C[C@H]1C(=O)NC(C)(C)C [NELFINAVIR]	inactive

Each compound was assayed on Human immunodeficiency virus 1 (assay: Ratio of EC50 for HIV1 harboring HIV1 harboring wild type 8.9NSX with gag […] and T81A mutant to EC50 for wild type HIV1). Conditions: not given.
Type: functional
Outline: as §1

SMILES	Ratio EC50
CC(C)CN(C[C@@H](O)[C@H](Cc1ccccc1)NC(=O)O[C@H]1CCOC1)S(=O)(=O)c1ccc(N)cc1 [AMPRENAVIR]	3
CC(C)CN(C[C@@H](O)[C@H](Cc1ccccc1)NC(=O)O[C@H]1CO[C@H]2OCC[C@H]21)S(=O)(=O)c1ccc(N)cc1 [DARUNAVIR]	3
CC(C)(C)NC(=O)[C@@H]1CN(Cc2cccnc2)CCN1C[C@@H](O)C[C@@H](Cc1ccccc1)C(=O)N[C@H]1c2ccccc2C[C@H]1O.O [INDINAVIR]	3
Cc1cccc(C)c1OCC(=O)N[C@@H](Cc1ccccc1)[C@@H](O)C[C@H](Cc1ccccc1)NC(=O)[C@H](C(C)C)N1CCCNC1=O [LOPINAVIR]	3
Cc1c(O)cccc1C(=O)N[C@@H](CSc1ccccc1)[C@H](O)CN1C[C@H]2CCCC[C@H]2C[C@H]1C(=O)NC(C)(C)C [NELFINAVIR]	3
CC(C)(C)NC(=O)[C@@H]1C[C@@H]2CCCC[C@@H]2CN1C[C@@H](O)[C@H](Cc1ccccc1)NC(=O)[C@H](CC(N)=O)NC(=O)c1ccc2ccccc2n1 [SAQUINAVIR]	3
CCC[C@@]1(CCc2ccccc2)CC(O)=C([C@H](CC)c2cccc(NS(=O)(=O)c3ccc(C(F)(F)F)cn3)c2)C(=O)O1 [TIPRANAVIR]	3

What follows are compounds tested on Human immunodeficiency virus 1 (assay: Antiviral activity against 8gpNS with amino acid 116 insertion removed HIV1 infected in HEK293T cells assessed as inhibition of viral replication after 48 hrs by luciferase assay). Conditions: HEK-293T.
Type: functional, organism-based
Outline: as §1

SMILES	inhibition
COC(=O)N[C@H](C(=O)N[C@@H](Cc1ccccc1)[C@@H](O)CN(Cc1ccc(-c2ccccn2)cc1)NC(=O)[C@@H](NC(=O)OC)C(C)(C)C)C(C)(C)C	inactive
CC(C)CN(C[C@@H](O)[C@H](Cc1ccccc1)NC(=O)O[C@H]1CCOC1)S(=O)(=O)c1ccc(N)cc1 [AMPRENAVIR]	inactive
CC(C)CN(C[C@@H](O)[C@H](Cc1ccccc1)NC(=O)O[C@H]1CO[C@H]2OCC[C@H]21)S(=O)(=O)c1ccc(N)cc1 [DARUNAVIR]	inactive
CC(C)(C)NC(=O)[C@@H]1CN(Cc2cccnc2)CCN1C[C@@H](O)C[C@@H](Cc1ccccc1)C(=O)N[C@H]1c2ccccc2C[C@H]1O.O [INDINAVIR]	inactive
Cc1cccc(C)c1OCC(=O)N[C@@H](Cc1ccccc1)[C@@H](O)C[C@H](Cc1ccccc1)NC(=O)[C@H](C(C)C)N1CCCNC1=O [LOPINAVIR]	inactive
Cc1c(O)cccc1C(=O)N[C@@H](CSc1ccccc1)[C@H](O)CN1C[C@H]2CCCC[C@H]2C[C@H]1C(=O)NC(C)(C)C [NELFINAVIR]	inactive
CC(C)(C)NC(=O)[C@@H]1C[C@@H]2CCCC[C@@H]2CN1C[C@@H](O)[C@H](Cc1ccccc1)NC(=O)[C@H](CC(N)=O)NC(=O)c1ccc2ccccc2n1 [SAQUINAVIR]	inactive
CCC[C@@]1(CCc2ccccc2)CC(O)=C([C@H](CC)c2cccc(NS(=O)(=O)c3ccc(C(F)(F)F)cn3)c2)C(=O)O1 [TIPRANAVIR]	inactive

What follows are compounds tested on Human immunodeficiency virus 1 (assay: Antiviral activity against HIV1 harboring wild type 8.9NSX with mutant amino acid 116 insertion infected in HEK293T cells assessed as inhibition of viral replication after 48 hrs by luciferase assay). Conditions: HEK-293T.
Type: functional, organism-based
Outline: as §1

SMILES	inhibition
COC(=O)N[C@H](C(=O)N[C@@H](Cc1ccccc1)[C@@H](O)CN(Cc1ccc(-c2ccccn2)cc1)NC(=O)[C@@H](NC(=O)OC)C(C)(C)C)C(C)(C)C	inactive
CC(C)CN(C[C@@H](O)[C@H](Cc1ccccc1)NC(=O)O[C@H]1CCOC1)S(=O)(=O)c1ccc(N)cc1 [AMPRENAVIR]	inactive
CC(C)CN(C[C@@H](O)[C@H](Cc1ccccc1)NC(=O)O[C@H]1CO[C@H]2OCC[C@H]21)S(=O)(=O)c1ccc(N)cc1 [DARUNAVIR]	inactive
CC(C)(C)NC(=O)[C@@H]1CN(Cc2cccnc2)CCN1C[C@@H](O)C[C@@H](Cc1ccccc1)C(=O)N[C@H]1c2ccccc2C[C@H]1O.O [INDINAVIR]	inactive
Cc1cccc(C)c1OCC(=O)N[C@@H](Cc1ccccc1)[C@@H](O)C[C@H](Cc1ccccc1)NC(=O)[C@H](C(C)C)N1CCCNC1=O [LOPINAVIR]	inactive
Cc1c(O)cccc1C(=O)N[C@@H](CSc1ccccc1)[C@H](O)CN1C[C@H]2CCCC[C@H]2C[C@H]1C(=O)NC(C)(C)C [NELFINAVIR]	inactive
CC(C)(C)NC(=O)[C@@H]1C[C@@H]2CCCC[C@@H]2CN1C[C@@H](O)[C@H](Cc1ccccc1)NC(=O)[C@H](CC(N)=O)NC(=O)c1ccc2ccccc2n1 [SAQUINAVIR]	inactive
CCC[C@@]1(CCc2ccccc2)CC(O)=C([C@H](CC)c2cccc(NS(=O)(=O)c3ccc(C(F)(F)F)cn3)c2)C(=O)O1 [TIPRANAVIR]	inactive

Each compound was assayed on Human immunodeficiency virus 1 (assay: Antiviral activity against HIV1 harboring mutant protease with matrix K76R mutant infected in HEK293T cells assessed as inhibition of viral replication after 48 hrs by luciferase assay). Conditions: HEK-293T.
Type: functional, organism-based
Outline: as §1

SMILES	inhibition
COC(=O)N[C@H](C(=O)N[C@@H](Cc1ccccc1)[C@@H](O)CN(Cc1ccc(-c2ccccn2)cc1)NC(=O)[C@@H](NC(=O)OC)C(C)(C)C)C(C)(C)C	inactive
CC(C)CN(C[C@@H](O)[C@H](Cc1ccccc1)NC(=O)O[C@H]1CCOC1)S(=O)(=O)c1ccc(N)cc1 [AMPRENAVIR]	inactive
CC(C)(C)NC(=O)[C@@H]1CN(Cc2cccnc2)CCN1C[C@@H](O)C[C@@H](Cc1ccccc1)C(=O)N[C@H]1c2ccccc2C[C@H]1O.O [INDINAVIR]	inactive
Cc1cccc(C)c1OCC(=O)N[C@@H](Cc1ccccc1)[C@@H](O)C[C@H](Cc1ccccc1)NC(=O)[C@H](C(C)C)N1CCCNC1=O [LOPINAVIR]	inactive
Cc1c(O)cccc1C(=O)N[C@@H](CSc1ccccc1)[C@H](O)CN1C[C@H]2CCCC[C@H]2C[C@H]1C(=O)NC(C)(C)C [NELFINAVIR]	inactive

These compounds were tested on Human immunodeficiency virus 1 (assay: Antiviral activity against HIV1 harboring mutant protease with matrix Y79F mutant infected in HEK293T cells assessed as inhibition of viral replication after 48 hrs by luciferase assay). Conditions: HEK-293T.
Type: functional, organism-based
Outline: as §1

SMILES	inhibition
COC(=O)N[C@H](C(=O)N[C@@H](Cc1ccccc1)[C@@H](O)CN(Cc1ccc(-c2ccccn2)cc1)NC(=O)[C@@H](NC(=O)OC)C(C)(C)C)C(C)(C)C	inactive
CC(C)CN(C[C@@H](O)[C@H](Cc1ccccc1)NC(=O)O[C@H]1CCOC1)S(=O)(=O)c1ccc(N)cc1 [AMPRENAVIR]	inactive
CC(C)(C)NC(=O)[C@@H]1CN(Cc2cccnc2)CCN1C[C@@H](O)C[C@@H](Cc1ccccc1)C(=O)N[C@H]1c2ccccc2C[C@H]1O.O [INDINAVIR]	inactive
Cc1cccc(C)c1OCC(=O)N[C@@H](Cc1ccccc1)[C@@H](O)C[C@H](Cc1ccccc1)NC(=O)[C@H](C(C)C)N1CCCNC1=O [LOPINAVIR]	inactive
Cc1c(O)cccc1C(=O)N[C@@H](CSc1ccccc1)[C@H](O)CN1C[C@H]2CCCC[C@H]2C[C@H]1C(=O)NC(C)(C)C [NELFINAVIR]	inactive

What follows are compounds tested on Human immunodeficiency virus 1 (assay: Antiviral activity against HIV1 harboring mutant protease with matrix A81T mutant infected in HEK293T cells assessed as inhibition of viral replication after 48 hrs by luciferase assay). Conditions: HEK-293T.
Type: functional, organism-based
Outline: as §1

SMILES	inhibition
COC(=O)N[C@H](C(=O)N[C@@H](Cc1ccccc1)[C@@H](O)CN(Cc1ccc(-c2ccccn2)cc1)NC(=O)[C@@H](NC(=O)OC)C(C)(C)C)C(C)(C)C	inactive
CC(C)CN(C[C@@H](O)[C@H](Cc1ccccc1)NC(=O)O[C@H]1CCOC1)S(=O)(=O)c1ccc(N)cc1 [AMPRENAVIR]	inactive
CC(C)(C)NC(=O)[C@@H]1CN(Cc2cccnc2)CCN1C[C@@H](O)C[C@@H](Cc1ccccc1)C(=O)N[C@H]1c2ccccc2C[C@H]1O.O [INDINAVIR]	inactive
Cc1cccc(C)c1OCC(=O)N[C@@H](Cc1ccccc1)[C@@H](O)C[C@H](Cc1ccccc1)NC(=O)[C@H](C(C)C)N1CCCNC1=O [LOPINAVIR]	inactive
Cc1c(O)cccc1C(=O)N[C@@H](CSc1ccccc1)[C@H](O)CN1C[C@H]2CCCC[C@H]2C[C@H]1C(=O)NC(C)(C)C [NELFINAVIR]	inactive
